# Hits are enriched below; roughly 3.5% of the tested compounds scored in any of these assays.
# RGS4 pot = RGS4 potentiation or activation; HEK293 M3R/inducible RGS4, carbachol calcium flux Fluo4; stronger effect = lower value; actives 0.92% (n = 310,000); B-score at 10 µM;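 active = B-score of the integrated calcium signal more than 4 SD below the library mean, with starting fluorescence not abnormally high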;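 note: negative B-score means reduced calcium response which marks RGS4 activation or potentiation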
#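 Material: Inducible-RGS4 HEK293 cells carrying M3 receptor; also added: carbachol at ECmax as muscarinic agonist stimulus; incubation: compound preincubation 20 min at room temperature before agonist; signal: Fluo4-AM (2 µM) calcium-flux fluorescence, kinetic read; measure: integrated calcium ratio converted to B score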
# MrgX1 ag = activates human MrgX1 receptor signaling | Q96LB2 | MrgX1-HEK293 cells, Fluo-4 calcium fluorescence, agonist mode; stronger effect = higher value | B-score at 10 µM | actives 0.44% (n = 310,000) | AID 588627;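 active = calcium response B-score plate-corrected fluorescence ratio at least 3 library SD, with starting fluorescence B-score inside 5 SD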
# Target sequence (Q96LB2 whole entry, looked up): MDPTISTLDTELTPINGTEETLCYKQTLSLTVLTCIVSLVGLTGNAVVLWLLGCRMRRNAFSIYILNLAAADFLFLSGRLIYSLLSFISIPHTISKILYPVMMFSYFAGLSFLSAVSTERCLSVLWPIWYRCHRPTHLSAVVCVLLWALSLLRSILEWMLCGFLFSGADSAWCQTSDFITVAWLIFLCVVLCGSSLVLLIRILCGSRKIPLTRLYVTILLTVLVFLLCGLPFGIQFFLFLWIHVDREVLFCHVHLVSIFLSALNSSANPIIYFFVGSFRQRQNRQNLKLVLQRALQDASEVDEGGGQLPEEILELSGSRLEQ
#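 Test system: HEK293 cells stably expressing human MrgX1 receptor; amount: 15,000 cells per well; doses: compound delivered in addition one of three; times: overnight plating before 1 h dye loading; detection: Fluo-4 NW calcium-flux fluorescence, kinetic read; read-out basis: B-scored fluorescence response ratio; controls: positive and negative controls per plate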
# MrgX1 antag = human MrgX1 receptor antagonism, primary screen. actives 1.3% (n = 310,000). MRGX1-HEK293 calcium flux, Fluo-4, BAM8-22 antagonism; stronger effect = lower value. Q96LB2. B-score at 10 µM;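 active = calcium-response B-score plate-corrected more than 3 library SD below zero, starting fluorescence within 5 deviations, no agonist response on first addition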;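 note: peak minus trough fluorescence over baseline after final BAM8-22 challenge near maximal dose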
# MrgX1 allo act = human MrgX1 positive allosteric modulation, primary screen. actives 0.63% (n = 310,000). B-score at 10 µM. MrgX1-HEK293, Fluo-4 calcium flux, FDSS; stronger effect = higher value;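 active = plate-corrected calcium response at least 3 library SD above typical, normal starting fluorescence, not activating the receptor alone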;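 note: compound read alongside a low EC10 to EC30 dose of BAM8-22 agonist; peak minus trough fluorescence over baseline measured at the second addition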
# RGS4 block = inhibitors of human RGS4. P49798. HEK293 M3R/RGS4 inducible, Fluo-4 calcium flux; stronger effect = higher value; triggered by carbachol at its EC20. B-score at 10 µM. actives 0.45% (n = 310,000). AID 463165;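 active = B-score, a plate-corrected calcium signal, over three deviations above library mean, with baseline fluorescence within five deviations of library mean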;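 note: RGS4 expression induced by doxycycline in cells with stable M3 receptor; B-score is computed from the integrated fluorescence ratio over baseline after carbachol; higher B-score means a larger calcium signal and so more RGS4 inhibition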
# Starred values were filed as active, the others as inactive; i = inactive; . = not tested or not shown.
SMILES,RGS4 pot,MrgX1 ag,MrgX1 antag,MrgX1 allo act,RGS4 block
COc1ccc(CN(C)Cc2cc(=O)oc3cc(C)c(C(C)C)cc23)cc1OC,-7.1*,i,i,i,i
N/C(=N\OC(=O)c1cccs1)C1(c2ccc(Cl)cc2Cl)CC1,i,i,i,14*,i
CC(=O)OC(C[N+]1(C)CCCCCC1)c1ccccc1 (stereo not given),-7*,i,i,i,i
O=C(Nc1cccc(S(=O)(=O)N2CCOCC2)c1)c1ccc2c(=O)n3c(nc2c1)CCCCC3,-7.3*,i,i,i,i
COc1ccc(S(=O)(=O)NCC(c2ccc3c(c2)OCO3)N2CCOCC2)cc1 (stereo not given),i,i,i,i,i
CCCCCCCCCCCCN1[C@@H](CC(=O)O)c2cc(F)ccc2S1(=O)=O,-7.7*,i,i,i,i
COc1ccc(CCNc2nc(-c3cccnc3)nc3ccccc23)cc1OC,i,i,i,i,i
Cc1cnc(CN(C)C(=O)c2ccc3oc(Cc4ccc(Cl)cc4)nc3c2)[nH]1,-7.2*,i,i,i,i
COc1ccc(NC(=O)N2CCCCCC2)cc1OC,i,i,i,i,i
COc1ccc(CCNC(=S)NCCc2ccc(OC)c(OC)c2)cc1OC,i,i,i,i,i
COC(=O)c1cc(=O)n2c(-c3ccccc3)csc2n1,i,i,i,i,i
FC(F)(F)c1cccc(NC(=S)Nc2ccc(Cl)c(Cl)c2)c1,i,i,-8.4*,i,i
O=C(OCC1OC(n2ncc(=O)[nH]c2=O)C(OC(=O)c2ccccc2)C1OC(=O)c1ccccc1)c1ccccc1 (stereo not given),-7.2*,i,i,i,i
CCOc1ccc(-c2cc(C(=O)Nc3ccc4c(c3)OCCO4)c3ccccc3n2)cc1,-7.6*,i,i,i,i
Cc1nn(CCOc2cccc(Br)c2)c(C)c1[N+](=O)[O-],i,i,i,i,i
O=C(c1c(F)c(F)c(F)c(F)c1F)N1CCN(c2cccc(C(F)(F)F)c2)CC1,-7.2*,i,i,i,i
Cc1nc(S/C(=C/c2ccc(-c3cc(Cl)ccc3C)o2)C(=O)O)n[nH]1,i,i,-5*,i,i
Cc1ccc(NC(=O)CCCNC(=O)c2ccc(Cl)cc2)c(O)c1,i,i,i,i,i
N=c1c(S(=O)(=O)c2ccc(F)cc2)cc2c(=O)n3ccccc3nc2n1CC1CCCO1 (stereo not given),i,i,i,i,i
CC(C)c1ccc(N2C(=O)CC(Sc3ncn[nH]3)C2=O)cc1 (stereo not given),i,i,i,i,i
CNC(=O)CSc1nnc(-c2ccncc2)n1Cc1ccccc1,i,i,i,i,i
Cc1cc(C)c2nc3sc(C(=O)N4CCOCC4)c(N)c3cc2c1,i,49*,i,i,i
CSCCC(NS(=O)(=O)c1ccccc1F)C(=O)NCc1ccncc1 (stereo not given),i,i,i,i,i
CC(=O)N1CCN=C1SCc1cccc(F)c1,i,i,i,i,i
C=CCOc1ccc(/C=C/C(=O)OCC(=O)N(C)CC(=O)Nc2ccc(F)cc2)cc1,i,i,i,i,i
SMILES,RGS4 pot,MrgX1 ag,MrgX1 antag,MrgX1 allo act,RGS4 block
COc1ccc2oc(=O)c(C(=O)NCc3ccc4c(c3)OCO4)cc2c1,i,i,-6.1*,i,i
Cc1ccc(C(=O)N2CCN(c3ccccc3Cl)CC2)cc1[N+](=O)[O-],i,i,i,i,i
N#Cc1ccc(Cl)cc1NC(=O)COC(=O)[C@H](CCC(N)=O)NC(=O)c1ccc(F)cc1,i,i,i,i,i
O=C(NC1CCCCC1)C(c1ccc(O)cc1)N(C(=O)c1cnccn1)c1cccc(F)c1 (stereo not given),i,i,i,i,i
CCN(CC)CCN1C(=O)/C(=C\c2ccc(Cl)c([N+](=O)[O-])c2)SC1=Nc1ccc(OC)cc1,i,i,i,i,27*
Cc1ccccc1CSc1nnc(-c2cccs2)n1Cc1ccco1,i,i,i,i,i
O=C1/C(=C/c2ccccn2)COc2ccccc21,i,i,i,6.7*,i

# High-throughput results as filed in PubChem.
